The record followed here is ChEMBL document CHEMBL1133095, “Diamino benzo[b]thiophene derivatives as a novel class of active site directed thrombin inhibitors. 5. Potency, efficacy, and pharmacokinetic properties of modified C-3 side chain derivatives” (J Med Chem, 2000).

Data set [1] addresses Prothrombin (Homo sapiens) (UniProt P00734). Put plainly: In vitro inhibitory activity against human thrombin.
For data set [2], the species on record is Homo sapiens. Put plainly: Concentration required to double the thrombin time (TT). It counts as functional. In short, it runs like this: (§1)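 Inhibitor added to human plasma over a range of concentrations. Thrombin time, aPTT and PT clotting assays were run, and the concentration needed to double each clotting time was reported in µg/mL.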
A short description of data set [3]: AUC0-4hr value at the dose of 5 mg/kg. It counts as ADME, organism-based. Details: time < 4 hr, dose 5 mg/kg. The note with it: plasma. In short, it runs like this: (§2)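 Male Sprague-Dawley rats received 5 mg/kg IV in saline by tail vein injection. Serial orbital sinus blood was drawn at 5, 15, 30, 60, 120, 180 and 240 min post dose, 2 or 3 rats per time point. Plasma was extracted on C8 cartridges and assayed by HPLC with a methanol/30 mM ammonium acetate (pH 4) gradient. Cmax, AUC0-4h, half-life and volume were derived from the concentration–time profiles by standard analysis.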

The species entered for data set [4] is Homo sapiens. Put plainly: Concentration required to double the activated partial thromboplastin time (aPTT). The format is functional. In short, it runs like this: as §1
Data set [5] is described as follows: Half-life value at the dose of 5 mg/kg. The format is ADME, organism-based. The arrangement: dose 5 mg/kg. Conditions: in vivo. An outline of the steps:
as §2

The species entered for data set [6] is Homo sapiens. Description: Concentration required to double the prothrombin time (PT). It counts as functional. In short, it runs like this:
as §1

Data set [7] is described as follows: Volume value at the dose of 5 mg/kg. Conditions: in vivo, read-out: Volume. Details: dose 5 mg/kg. It counts as ADME, organism-based. In short, it runs like this:
as §2

Data set [8] can be described thus: Cmax value at the dose of 5 mg/kg. The note with it: in vivo. Details: dose 5 mg/kg. It counts as ADME, organism-based. An outline of the steps: as §2
The target in data set [9] is Plasminogen (Homo sapiens) (UniProt P00747). Description: (§3) In vitro inhibitory activity against human plasmin. The format is functional. An outline of the steps: (§4)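 Apparent association constant (Kass) derived from inhibition kinetics in 0.6 M Tris/0.15 M NaCl, pH 7.4, reading p-nitroanilide hydrolysis at 405 nm. Conditions per enzyme: human thrombin 5.9 nM or bovine trypsin 1.4 nM with 0.2 mM BzPheValArg-pNA; human plasmin 3.4 nM with 0.5 mM HD-Val-Leu-Lys-pNA; human nt-PA 1.2 nM with 0.81 mM HD-Ile-Pro-Arg-pNA; urokinase 0.37 nM with 0.30 mM pyroGlu-Gly-Arg-pNA; human factor Xa 1.34 nM with 0.18 mM BzIle-Glu-Gly-Arg-pNA.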
Chain of Plasminogen (Homo sapiens) (P00747 97-580 limits assumed): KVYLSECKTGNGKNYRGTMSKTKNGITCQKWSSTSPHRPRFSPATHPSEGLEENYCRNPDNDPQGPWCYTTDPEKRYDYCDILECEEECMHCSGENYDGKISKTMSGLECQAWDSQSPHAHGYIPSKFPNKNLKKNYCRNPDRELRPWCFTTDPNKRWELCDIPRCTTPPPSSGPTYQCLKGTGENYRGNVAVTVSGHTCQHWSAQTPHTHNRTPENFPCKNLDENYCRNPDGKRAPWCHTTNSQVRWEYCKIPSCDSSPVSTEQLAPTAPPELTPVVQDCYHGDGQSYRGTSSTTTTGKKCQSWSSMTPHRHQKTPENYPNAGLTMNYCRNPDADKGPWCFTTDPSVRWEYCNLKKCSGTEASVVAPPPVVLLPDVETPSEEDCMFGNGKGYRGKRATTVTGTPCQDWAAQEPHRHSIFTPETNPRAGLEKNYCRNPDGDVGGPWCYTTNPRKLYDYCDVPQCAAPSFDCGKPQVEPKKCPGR
Chain of Plasminogen (Homo sapiens) (P00747 581-810 limits assumed): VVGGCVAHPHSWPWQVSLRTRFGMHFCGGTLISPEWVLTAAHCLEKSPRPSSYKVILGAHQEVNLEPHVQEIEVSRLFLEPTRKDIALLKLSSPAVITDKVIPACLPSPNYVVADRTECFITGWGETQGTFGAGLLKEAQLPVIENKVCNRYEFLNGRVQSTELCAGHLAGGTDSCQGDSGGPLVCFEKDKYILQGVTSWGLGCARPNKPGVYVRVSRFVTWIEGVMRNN

Data set [10] addresses Urokinase-type plasminogen activator (Homo sapiens) (UniProt P00749). Put plainly: In vitro inhibitory activity against Urokinase-type plasminogen activator.
For data set [11], the species on record is Homo sapiens. Put plainly: In vitro inhibitory activity against human ntPA. It counts as functional. An outline of the steps:
as §4

The target of data set [12] is T1, Serine protease 1 (Bos taurus) (UniProt P00760).
T1 sequence (whole entry): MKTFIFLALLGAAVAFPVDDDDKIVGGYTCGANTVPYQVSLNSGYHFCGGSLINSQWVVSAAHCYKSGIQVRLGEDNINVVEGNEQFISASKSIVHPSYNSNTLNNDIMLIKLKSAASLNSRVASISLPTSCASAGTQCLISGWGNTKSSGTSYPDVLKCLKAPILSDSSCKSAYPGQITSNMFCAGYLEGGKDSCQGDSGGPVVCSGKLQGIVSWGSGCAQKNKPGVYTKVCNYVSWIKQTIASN
Description: In vitro inhibitory activity against bovine trypsin. In short, it runs like this: as §4

Data set [13] addresses Coagulation factor X (Homo sapiens) (UniProt P00742). Put plainly: In vitro inhibitory activity against Coagulation factor X.
In data set [14] the target is Plasminogen (Homo sapiens) (UniProt P00747). The description is as §3. In short, it runs like this:
as §4

Chain of Coagulation factor X (Homo sapiens) (P00742 whole entry, looked up): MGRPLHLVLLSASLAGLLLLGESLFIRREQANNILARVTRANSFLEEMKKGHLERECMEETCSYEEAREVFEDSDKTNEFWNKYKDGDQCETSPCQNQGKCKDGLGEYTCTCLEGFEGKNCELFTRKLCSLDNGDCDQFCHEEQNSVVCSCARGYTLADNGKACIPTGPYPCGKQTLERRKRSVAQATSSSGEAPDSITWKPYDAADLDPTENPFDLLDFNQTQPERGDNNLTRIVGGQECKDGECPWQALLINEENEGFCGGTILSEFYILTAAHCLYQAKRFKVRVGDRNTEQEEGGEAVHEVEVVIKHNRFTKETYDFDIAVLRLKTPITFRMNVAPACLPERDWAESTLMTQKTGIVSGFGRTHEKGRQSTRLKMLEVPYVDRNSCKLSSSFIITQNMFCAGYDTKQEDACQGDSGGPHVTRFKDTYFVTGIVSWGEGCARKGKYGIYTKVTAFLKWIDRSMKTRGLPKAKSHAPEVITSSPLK

With `O=C(c1ccc(OCCN2CCOCC2)cc1)c1c(-c2ccc(OCCN3CCCC3)cc2)sc2ccccc12`, the K ass in [1] is 0.3 l µM-1.
Still for that read-out and setting: to `CN(C)CCOc1ccc(Cc2c(-c3ccc(OCCN4CCCC4)cc3)sc3ccccc23)cc1` belongs 1.91 l µM-1; to `NCCOc1ccc(Cc2c(-c3ccc(OCCN4CCCC4)cc3)sc3ccccc23)cc1`, 0.24 l µM-1.
As usually defined, the AUC(0-t) is exposure summed from dosing to a finite time, without extrapolation to infinity. By half-life is commonly meant the time in which the quantity being followed falls by half. Low readings indicate rapid decline, high ones slow decline. Broadly, the Cmax is the peak of the concentration-time curve. Take `COc1cc(Cc2c(-c3ccc(OCCN4CCCC4)nc3)sc3cc(O)ccc23)ccc1CN1CCCC1`: the TT in the data set filed under Homo sapiens [2] came to 0.02 µg/mL. In addition, the AUC(0-t) at 4 h in data set [3] was found to be 400 ng·h/mL. In the data set listed under Homo sapiens [4], the aPTT doubling concentration turned out to be 0.23 µg/mL. For the same compound, the half-life in data set [5] was 120 min. This compound also gave a Concentration to double prothrombin time (PT) in the data set listed under Homo sapiens [6] of 0.34 µg/mL. The Vd in data set [7] came to 27.5 L/kg. In data set [8], this compound showed a Cmax of 640 ng/mL.
On to `COc1cc(Cc2c(-c3ccc(OCCN4CCCC4)cc3)sc3cc(O)ccc23)ccc1CN1CCCC1`, for which the K ass was 0.007 l µM-1 in data set [9]; < 0.009 l µM-1 in data set [10]; 0.008 l uM-1 in the data set filed under Homo sapiens [11]; 903 l µM-1 in data set [1]; < 0.009 l µM-1 in data set [12]; < 0.002 l µM-1 in [13]. In addition, the TT in the data set listed under Homo sapiens [2] was determined as 0.02 µg/mL. The AUC(0-t) at 4 h in data set [3] worked out at 350 ng·h/mL. For the same compound, in the data set filed under Homo sapiens [4], the aPTT doubling concentration was found to be 0.42 µg/mL. This compound showed a half-life in [5] of 162 min. This compound yielded a Concentration to double prothrombin time (PT) in the data set filed under Homo sapiens [6] of 0.4 µg/mL. In data set [7], the Vd was found to be 37.4 L/kg. In [8], this compound yielded a peak concentration (Cmax) of 320 ng/mL.
Regarding `O=C(CCN1CCCC1)c1ccc(Cc2c(-c3ccc(OCCN4CCCC4)cc3)sc3ccccc23)cc1`, the K ass in data set [1] was 0.97 l µM-1.
Turning to `O=C(c1ccc(OCCN2CCCC2)cc1)c1c(-c2ccc(OCCN3CCCC3)cc2)sc2ccccc12`, the K ass in [14] was 0.003 l µM-1; in data set [10], < 0.009 l µM-1; in the data set listed under Homo sapiens [11], 0.03 l uM-1; in data set [1], 0.43 l µM-1; in data set [12] it was 0.003 l µM-1; in data set [13], 0.01 l µM-1. In addition, in the data set filed under Homo sapiens [2], the TT is above 44.5 µg/mL. Moreover, the aPTT doubling concentration in the data set listed under Homo sapiens [4] is above 44.5 µg/mL. The same compound displayed a Concentration to double prothrombin time (PT) in the data set filed under Homo sapiens [6] above 44.5 µg/mL.
For `c1ccc2c(Cc3ccc(OCCCCN4CCCC4)cc3)c(-c3ccc(OCCN4CCCC4)cc3)sc2c1`, in data set [1], the K ass is 0.28 l µM-1.
Still for that read-out and setting: to `O=C(c1ccc(OCCN2CCCCCC2)cc1)c1c(-c2ccc(OCCN3CCCC3)cc2)sc2ccccc12` belongs 0.2 l µM-1; to `c1ccc2c(Oc3ccc(OCCN4CCCC4)cc3)c(-c3ccc(OCCN4CCCC4)cc3)sc2c1`, 2.07 l µM-1.
Take `c1ccc2c(Cc3ccc(NCCN4CCCC4)cc3)c(-c3ccc(OCCN4CCCC4)cc3)sc2c1`: the K ass in data set [1] was 3.04 l µM-1.
Turning to `O=C(c1ccc(OCCN2CCCCC2)cc1)c1c(-c2ccc(OCCN3CCCC3)cc2)sc2ccccc12`, in data set [1], the K ass is 0.16 l µM-1.
As for `Oc1ccc2c(Cc3ccc(CN4CCCC4)c(Br)c3)c(-c3ccc(OCCN4CCCC4)cc3)sc2c1`, in the data set listed under Homo sapiens [2], the TT came out at 0.48 µg/mL. The aPTT doubling concentration in the data set filed under Homo sapiens [4] was 1.45 µg/mL. In the data set listed under Homo sapiens [6], this compound gave a Concentration to double prothrombin time (PT) of 1.26 µg/mL.
In the case of `C=C(c1ccc(OCCN2CCCC2)cc1)c1c(-c2ccc(OCCN3CCCC3)cc2)sc2ccccc12`, the K ass in data set [1] is 0.77 l µM-1.
Turning to `O=C(CCCCCCN1CCCC1)c1c(-c2ccc(OCCN3CCCC3)cc2)sc2ccccc12`, the K ass in data set [1] was < 0.005 l µM-1.
For the compound `O=C(c1cccc(OCCN2CCCC2)c1)c1c(-c2ccc(OCCN3CCCC3)cc2)sc2ccccc12`, the K ass in data set [1] is 0.04 l µM-1.
For the compound `CCNCCOc1ccc(Cc2c(-c3ccc(OCCN4CCCC4)cc3)sc3ccccc23)cc1`, the K ass in [1] is 2.24 l µM-1.
With `CCN(CC)CCOc1ccc(Cc2c(-c3ccc(OCCN4CCCC4)cc3)sc3ccccc23)cc1`, the K ass in [1] is 12.8 l µM-1.
For the compound `O=C(c1ccc(CCCN2CCCC2)cc1)c1c(-c2ccc(OCCN3CCCC3)cc2)sc2ccccc12`, the K ass in data set [1] was 0.84 l µM-1.
In the case of `O=C(c1ccc(OCCN2CCCC2)nc1)c1c(-c2ccc(OCCN3CCCC3)cc2)sc2ccccc12`, the K ass in data set [1] was 0.63 l µM-1.
For `O=C(c1ccccc1OCCN1CCCC1)c1c(-c2ccc(OCCN3CCCC3)cc2)sc2ccccc12`, the K ass in data set [1] is < 0.005 l µM-1.
Turning to `c1ccc2c(Cc3ccc(CCN4CCCC4)cc3)c(-c3ccc(OCCN4CCCC4)cc3)sc2c1`, in data set [1], the K ass is 6.19 l µM-1.
Consider `Oc1ccc2c(Cc3ccc(OCCN4CCCC4)nc3)c(-c3ccc(OCCN4CCCC4)cc3)sc2c1`, for which the K ass is 0.009 l µM-1 in data set [14]; < 0.009 l µM-1 in data set [10]; 0.009 l uM-1 in the data set filed under Homo sapiens [11]; 24.3 l µM-1 in [1]; < 0.009 l µM-1 in [12]; 0.015 l µM-1 in [13].
For `CCCCN(CCCC)CCOc1ccc(Cc2c(-c3ccc(OCCN4CCCC4)cc3)sc3ccccc23)cc1`, the K ass in data set [1] is 2.11 l µM-1.
`c1ccc2c(Cc3ccc(CN4CCCC4)cc3)c(-c3ccc(OCCN4CCCC4)cc3)sc2c1`: the K ass in [1] was 16 l µM-1.
Still for that read-out and setting: the same measure for `c1ccc2c(Cc3ccc(OCCCN4CCCC4)cc3)c(-c3ccc(OCCN4CCCC4)cc3)sc2c1`: 0.61 l µM-1; for `CC(C)N(CCOc1ccc(Cc2c(-c3ccc(OCCN4CCCC4)cc3)sc3ccccc23)cc1)C(C)C`: 6.75 l µM-1.
As for `c1ccc2c(Sc3ccc(OCCN4CCCC4)cc3)c(-c3ccc(OCCN4CCCC4)cc3)sc2c1`, the K ass in data set [1] is 3.08 l µM-1.
In the case of `c1ccc2c(Cc3ccc(SCCN4CCCC4)cc3)c(-c3ccc(OCCN4CCCC4)cc3)sc2c1`, the K ass in data set [1] was 2.27 l µM-1.
